Screens as filed in PubChem.
PRMT1 FP inh: PRMT1 (human) inhibition, primary screen | inhibition, % at 2.79 µM | recombinant PRMT1, activity-based probe fluorescence polarization | Q99873 | actives 1.3% (n = 370,000);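 active = inhibition above about 21% made by adding two undisclosed values, limit read from the data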
Target sequence (Q99873 whole entry, looked up): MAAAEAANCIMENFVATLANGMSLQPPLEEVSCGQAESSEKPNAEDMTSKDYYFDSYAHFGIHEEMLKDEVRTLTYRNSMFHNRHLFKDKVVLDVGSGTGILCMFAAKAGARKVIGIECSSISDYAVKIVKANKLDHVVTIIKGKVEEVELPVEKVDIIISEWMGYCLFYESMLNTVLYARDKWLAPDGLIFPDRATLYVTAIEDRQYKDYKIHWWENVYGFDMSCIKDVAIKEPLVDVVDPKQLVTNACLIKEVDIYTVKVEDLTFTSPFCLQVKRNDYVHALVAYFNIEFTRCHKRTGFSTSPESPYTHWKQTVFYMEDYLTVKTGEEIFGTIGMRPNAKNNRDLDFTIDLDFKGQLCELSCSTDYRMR
TCR CD3 inh: human TCR-CD3 binding inhibition; inhibition, % at 9.4 µM; actives 0.37% (n = 360,000); TAMRA-labeled TCR probe fluorescence, biochemical; in the data active = inhibition above about 19%;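 note: recombinant mutant TCR 2C K166C tagged with TAMRA read by polarization; 0% = receptor in buffer alone and 100% = receptor with positive control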
mABHD4 FP: ABHD4 (mouse) inhibition, primary FP screen; AID 720543; actives 0.54% (n = 370,000); purified mABHD4, FP-Rh probe fluorescence polarization; Q8VD66; inhibition, % at 8.92 µM;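 active = inhibition exceeding the mean over every tested compound plus 3 SD, cut at about 30% in these data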;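 note: 0% = plate median of compound wells and 100% = S159A mutant with DMSO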
Target sequence (Q8VD66 whole entry, looked up): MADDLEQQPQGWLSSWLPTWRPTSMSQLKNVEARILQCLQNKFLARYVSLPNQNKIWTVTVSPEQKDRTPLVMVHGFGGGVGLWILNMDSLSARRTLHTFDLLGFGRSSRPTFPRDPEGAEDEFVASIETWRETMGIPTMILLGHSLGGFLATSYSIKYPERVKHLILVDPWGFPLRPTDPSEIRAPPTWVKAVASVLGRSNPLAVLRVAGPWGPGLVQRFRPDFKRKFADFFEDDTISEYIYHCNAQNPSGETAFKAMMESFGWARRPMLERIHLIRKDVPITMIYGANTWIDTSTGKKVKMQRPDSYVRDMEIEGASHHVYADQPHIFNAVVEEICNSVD
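Test system: mABHD4 protein; Read-out basis: % inhibition; Incubation: 45 min + 60 min at 25 °C; Repeats: single replicate; Technique: fluorescence polarization with parallel and perpendicular emission, 525/598 nm; Compound: 8.92 µM, single dose; Benchmarks: full inhibition S159A mutant plus DMSO, zero as sample-well median.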
SIAE inh: human SIAE inhibition, primary screen; SIAE FP-Rh probe binding, fluorescence polarization; actives 0.69% (n = 370,000); Q9HAT2; AID 1053197; inhibition, % at 9.66 µM;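 active = inhibition above a cutoff: mean of compounds within the control limits plus 3 SD of those, cut at about 17% in these data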;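 note: 0% = plate median of compound wells and 100% = probe without SIAE protein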
HTRA1 inh: inhibitors of human serine peptidase HTRA1. recombinant HTRA1, FP-rhodamine activity-based probe, fluorescence polarization. actives 0.5% (n = 340,000). Q92743. inhibition, % at 5.96 µM; in the data active = inhibition above about 36%;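 note: 0% = enzyme with DMSO and 100% = wells lacking enzyme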
PRMT1 inh conf: confirmation of human PRMT1 inhibitors | shares compounds with PRMT1 FP inh | recombinant His-PRMT1, activity-based probe fluorescence polarization | inhibition, % at 2.79 µM | actives 42% (n = 3,300) | AID 687036;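 active = mean inhibition across replicates above the hit cutoff derived for the earlier primary screen, cut at about 22% in these data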
ABHD4 confirm: confirmation of mouse ABHD4 inhibitors. shares compounds with mABHD4 FP. purified mABHD4, FP-Rh probe fluorescence polarization. inhibition, % at 8.92 µM. actives 55% (n = 1,800). AID 720658;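 active = mean inhibition across replicates above the hit cutoff set in the primary screen, cut at about 30% in these data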;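 note: 0% = wild-type ABHD4 with DMSO and 100% = catalytically dead S159A mutant with DMSO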
SIAE confirm: human SIAE inhibition, confirmation; inhibition, % at 9.66 µM; SIAE FP-Rh activity-based probe, fluorescence polarization; shares compounds with SIAE inh; actives 13% (n = 2,300); AID 1117263;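 active = mean inhibition of the replicates above the hit cutoff set in the primary screen, cut at about 17% in these data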;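 note: 0% = SIAE with DMSO and probe and 100% = probe without SIAE; inhibitors lower polarization as more probe stays unbound to SIAE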
* = called active by the depositor; . = not tested or not shown. Most compounds without a hit are left out; they make up all but 2.6% or so of the library.

SMILES | PRMT1 FP inh | TCR CD3 inh | mABHD4 FP | SIAE inh | HTRA1 inh | ABHD4 confirm | others
C1=C(c2ccccc2)CCNC1 | -4 | -1 | -4 | -4 | 12 | .
Cc1ccc(-c2nc(N3CCOCC3)s[n+]2-c2ccccc2)cc1 | 3 | 5 | -7 | 10 | 1 | .
O=C1NC(=O)N(Cc2ccc(F)cc2)C(=O)/C1=C\c1ccc([N+](=O)[O-])s1 | 39* | -45 | -65 | -45 | 43* | . | PRMT1 inh conf=72*
Cn1c(O)c(C(c2ccncc2)c2c(O)n(C)c(=S)n(C)c2=O)c(=O)n(C)c1=S | 38* | -12 | -17 | -7 | -1 | . | PRMT1 inh conf=1
CCOC(=O)[C@@]1(C#N)[C@@H]2C=CC(C(N)=O)=CN2[C@@H](C(N)=O)[C@@H]1c1cccc(Cl)c1 | 2 | 3 | 10 | 21* | 2 | . | SIAE confirm=0
COc1cccc2c1N=C1CCCC3CN(C(C)=O)CCC123 (stereo unspecified) | -1 | 3 | 9 | 2 | 1 | .
CC(C)N1C(=O)/C(=C/C=C/c2ccco2)C(=O)N(Cc2ccco2)C1=O | 29* | -43 | -27 | -17 | -14 | . | PRMT1 inh conf=16
FC(F)(F)c1ccc(-c2ccc3c(c2)CNCc2cnnn2-3)cc1 | 3 | 1 | 34* | 3 | . | 25
CCC1(CC)C(=N)N(C)C(=O)NC1=O | 0 | 2 | 3 | -1 | 4 | .
O=C1NC(=S)N(c2ccc(F)cc2)C(=O)/C1=C/c1ccccc1O | 2 | -2 | 3 | 3 | -13 | .
CC1CCCC(NC(=O)COC(=O)c2cn(C)c3ccccc23)C1C (stereo unspecified) | 5 | -7 | 0 | -4 | -2 | .
O=[As](O)(O)c1ccc(N=Nc2ccc(O)cc2)cc1 | 3 | -4 | 6 | -1 | -2 | .
CCOc1cccc(N2C(=O)/C(=C/c3ccco3)C(=O)NC2=S)c1 | 20 | -79 | -7 | -6 | 14 | .
O=C1C(Cl)=CC(=Nc2ccc(O)cc2)C=C1Cl | 22* | -3 | 32* | 21* | 25 | 58*
CN1C(=O)C(=Cc2ccccc2OS(=O)(=O)c2ccccc2)C(=O)N(C)C1=O | 34* | -1 | 2 | -4 | -3 | . | PRMT1 inh conf=5
COc1ccc(C=C2C(=O)N(C)C(=O)N(C)C2=O)cc1CSc1ccccn1 | 17 | -3 | 0 | 1 | -11 | .
COc1ccc(Cn2c(O)c(/C=N/NC(=O)c3ccccc3O)c(=O)[nH]c2=O)cc1 | 7 | 11 | 30* | 5 | 31 | 38*
C[C@H]1CNCCN1c1ccc(N2CC[C@@H](O)C2)c(C#N)c1 | -1 | -6 | 3 | 15 | . | .
CCn1cc(C=C2C(=O)N(C)C(=O)N(C)C2=O)c2ccccc21 | 7 | 0 | -1 | -7 | -1 | .
Clc1ccc2sc(C3CCNCC3)nc2c1 | 4 | -1 | 9 | 2 | 1 | .
CN1C(=O)C(=Cc2ccccc2OCc2ccc(C(=O)O)cc2)C(=O)N(C)C1=O | 18 | 6 | -1 | -4 | 1 | .
O=C(N/N=C/c1c(O)n(Cc2ccccc2)c(=O)[nH]c1=O)c1ccccc1O | 2 | 74* | 61* | 28* | 35 | 38* | SIAE confirm=5
CC(C)NP(=O)(NC(C)C)OP(=O)(NC(C)C)NC(C)C | 0 | 8 | -1 | -10 | -1 | .
O=C1NC(=S)NC(=O)C1=Cc1cccn1-c1ccc(O)cc1 | 42* | 6 | 29 | 8 | 20 | . | PRMT1 inh conf=68*
O=C1NC(=S)N(c2ccccc2)C(=O)/C1=C/c1ccco1 | 55* | -53 | 18 | -18 | 5 | . | PRMT1 inh conf=74*
SMILES | PRMT1 FP inh | TCR CD3 inh | mABHD4 FP | SIAE inh | HTRA1 inh | ABHD4 confirm | others
Cc1cccc(C(O)(C(=O)O)c2ccccc2)c1 (stereo unspecified) | -3 | 4 | -3 | -3 | 1 | .
COc1ccc2c3c([nH]c2c1)C(C)=NCC3 | 2 | -5 | -5 | 1 | 28 | .
CC1CC(OP(O)(=S)c2ccc(N(C)C)cc2NC(=O)c2cccs2)CC(C)(C)C1 (stereo unspecified) | 7 | 2 | 41* | 9 | -5 | 50*
CC[n+]1c(/C=C/N(C)c2ccccc2)sc2ccc(Cl)cc21 | 29* | -18 | -110 | -96 | -90 | . | PRMT1 inh conf=5
O=[N+]([O-])c1cc(S(=O)(=O)c2ccc(O)c([N+](=O)[O-])c2)ccc1O | 13 | 8 | 40* | 2 | 10 | 31*
O=C(N/N=C/c1c(O)n(Cc2ccc(F)cc2)c(=O)[nH]c1=O)c1ccccc1O | 6 | 12 | 34* | 11 | 24 | 52*
C=C1[C@H]2C[C@H]3[C@H]4N5C[C@]6(C)CCC[C@]47[C@H]([C@H]2O)[C@]3(C[C@]5(O)[C@H]67)[C@@H]1O | -2 | 6 | 1 | 0 | -7 | .
COc1ccc2c(c1)C13CCCC[C@@H]1C(C2)N(C)CC3 (stereo partly specified) | 136* | -6 | -3 | 2 | 6 | . | PRMT1 inh conf=4
C[C@]12CCC3C(C(=O)C[C@H]4C[C@@H](O)CC[C@]34C)C1CCC2=O (stereo partly specified) | 2 | -4 | 0 | 3 | 1 | .
CN1C(=O)C(=Cc2c(OCc3cnc(Cl)s3)ccc3ccccc23)C(=O)N(C)C1=O | 44* | -11 | -13 | -14 | -19 | . | PRMT1 inh conf=-1
c1ccc2c(c1)CNCc1cnnn1-2 | 0 | -9 | 1 | -28 | 6 | .
CC(=O)N[C@@H]1CC[C@@]2(O)[C@H]3Cc4ccc(O)c5c4[C@@]2(CCN3CC2CC2)[C@@H]1O5 | 0 | 3 | 1 | 1 | 1 | .
CCCCN1C(=N)C(CC)(CC)C(=O)NC1=O | -2 | 1 | 6 | 21* | -3 | . | SIAE confirm=1
CCN[C@@H](C)Cc1cccc(C(F)(F)F)c1 | 0 | 4 | 5 | 19* | 2 | . | SIAE confirm=3
CCOc1cc2c(cc1OCC)-n1cccc1C(c1cc(OC)ccc1F)NC2 (stereo unspecified) | -1 | 5 | 2 | 3 | -5 | .
CCCN1CCC(NC2CCC(O)CC2)CC1 (stereo unspecified) | -2 | 0 | -1 | 11 | 7 | .
Cc1[nH]c2ccc(OC(F)(F)F)cc2c1CCNCc1ccc(Cl)cc1 | 5 | -2 | 42* | 8 | 13 | 31*
CCN(CC)c1ccc(N=Cc2c(O)n(-c3ccccc3C)c(=O)[nH]c2=O)cc1 | 28* | 18 | 64* | 12 | 60* | 4 | PRMT1 inh conf=0
COc1ccc2[nH]c(C)c(CCNCc3cccnc3)c2c1 | 120* | -8 | 34* | 22* | 5 | 3 | PRMT1 inh conf=3;SIAE confirm=4
CCCOP(=O)(OCCC)C(NC(=O)c1cc(OC)c(OC)c(OC)c1)c1ccccc1 (stereo unspecified) | -2 | 3 | 3 | 17* | 0 | . | SIAE confirm=1
